The nature of data set [1]: Lipophilicity, Log P of the compound. In kind it is physicochemical. The following applies: octanol/water.
Data set [2] in a line: Intrinsic clearance in human liver microsomes assessed per mg of protein. The following applies: read-out: CLH. The data set is classed as ADME. The method, boiled down:
(§1)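 Compound incubated with liver microsomes (human for line 2, rat for line 3) and its concentration followed at up to 8 successive time points. Intrinsic pseudo-first-order decay rate constant (Clint) taken from linear regression of those concentrations and normalised to microsomal protein. Upper and lower bounds are 95% confidence levels from the regression.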
(In general: Liver microsomes are a subcellular fraction often used to study metabolism.)

Data set [3] is described as follows: Intrinsic clearance in rat liver microsomes assessed per mg of protein. The data set is classed as ADME. The following applies: read-out: CLH. Summed up: as §1
Data set [4] can be described thus: Aqueous solubility of the compound at pH 6.5. In kind it is physicochemical.

Consider 13 molecules from ChEMBL document CHEMBL3632616, “Fluorination Patterning: A Study of Structural Motifs That Impact Physicochemical Properties of Relevance to Drug Discovery” (J Med Chem, 2015).

≈ marks a conversion by molar mass, not a printed value.

The logP is a log measure of how a compound divides between an organic and an aqueous phase. Read a high logP as a more lipophilic compound. As to `FC[C@@H](F)[C@H](F)Cc1c[nH]c2ccccc12` (racemic), the log partition coefficient (logP) in data set [1] turned out to be 2.7.
In the case of `FCCCc1c[nH]c2ccccc12`, in data set [1], the logP is 2.8.
The solubility is how much of the substance goes into solution per volume. A high value points to a readily soluble substance. In data set [1], `CCC(F)(F)Cc1c[nH]c2ccccc12` came in with a logP of 3.1. In addition, the values for the microsomal CLint in data set [2] and in data set [3] were 271 µL/min/mg and 644 µL/min/mg, respectively. In addition, the solubility in data set [4] was 182 µM (≈ 38.1 µg/mL).
As to `C[C@H](F)[C@H](F)Cc1c[nH]c2ccccc12` (racemic), in data set [1], the log partition coefficient (logP) was 2.8.
The molecule `CCCc1c[nH]c2ccccc12` displayed a log partition coefficient (logP) in data set [1] of 3.3. Moreover, the results for the microsomal CLint in data set [2] and in data set [3] were 513 µL/min/mg and 182 µL/min/mg, respectively. The molecule further displayed a solubility in data set [4] of 200 µM (≈ 31.8 µg/mL).
In the case of `C[C@@H](F)[C@H](F)Cc1c[nH]c2ccccc12` (racemic), the log partition coefficient (logP) in data set [1] was 2.8.
The same measure, in the same setting: the result for `FC[C@H](F)[C@H](F)Cc1c[nH]c2ccccc12` (racemic) reads 2.7.
For the molecule `CC(F)(F)Cc1c[nH]c2ccccc12`, in data set [1], the lipophilicity (logP) came out at 2.8. In addition, the microsomal CLint in data set [2] was 508 µL/min/mg; in data set [3], 226 µL/min/mg. This molecule came in with a solubility in data set [4] of 820 µM (≈ 160 µg/mL).
The like results for `CC(F)(F)CCc1c[nH]c2ccccc12` were, in that order, 3, 321 µL/min/mg, 584 µL/min/mg and 115 µM (≈ 24.1 µg/mL).
The like results for `FCC(F)CCc1c[nH]c2ccccc12` (stereo unspecified) were, in that order, 2.8, 245 µL/min/mg, 492 µL/min/mg and 277 µM (≈ 58 µg/mL).
`FCC(F)Cc1c[nH]c2ccccc12` (stereo unspecified): in data set [1], the log partition coefficient (logP) was found to be 2.5. Also, the microsomal CLint is 212 µL/min/mg in data set [2] and 142 µL/min/mg in data set [3]. In addition, in data set [4], the solubility was more than 1720 µM.
For `FC(F)CCc1c[nH]c2ccccc12`, the log partition coefficient (logP) in data set [1] amounted to 2.9. Moreover, the microsomal CLint in data set [2] turned out to be 372 µL/min/mg; in data set [3], 294 µL/min/mg.
As for `FC(F)(F)CCc1c[nH]c2ccccc12`, the log partition coefficient (logP) in data set [1] was 3.1. Further, the microsomal CLint came out at 410 µL/min/mg in data set [2] and 290 µL/min/mg in data set [3]. In addition, the concentration in solution in data set [4] (solubility) came to 30 µM (≈ 6.4 µg/mL).
